The source of these data is ChEMBL document CHEMBL2346606, “Inhibitors of the TAM subfamily of tyrosine kinases: synthesis and biological evaluation” (Eur J Med Chem, 2013).

Structures are written as SMILES.

A short description of series [1]: Growth inhibition of African green monkey Vero cells at 10 uM after 72 hrs by […] assay relative to control. Type of series: cell-based. To be noted: chlorocebus sabaeus, read-out: GI. In a few lines: (§1)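 KB and Vero cells were grown in D-MEM with 10% FCS and antibiotics under 5% CO2, plated, then dosed 24 h later at 10^-5 M from DMSO (controls 1% DMSO). After 72 h, MTS was added for 3 h at 37 °C and A490 read. Inhibition = (1 − OD treated/OD control) × 100, in triplicate.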

Series [2] deals with MCF7. Briefly: Growth inhibition of human MCF7 cells at 10 uM after 72 hrs by […] assay relative to control. The following applies: MCF7, 72 h, read-out: GI. The series is classed as functional. The procedure, abridged: (§2)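 HT29, MCF7 and PC-3 cells were grown in RPMI, plated, and treated 24 h later with compound in DMSO at 10^-5 M (DMSO controls, 1% final). After 72 h exposure, MTS reagent was added for 3 h at 37 °C and absorbance read at 490 nm. Proliferation inhibition = [1 − OD treated/OD control] × 100, triplicate experiments.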

The test system of series [3] is PC-3. Briefly: Growth inhibition of human PC3 cells at 10 uM after 72 hrs by […] assay relative to control. Type of series: functional. To be noted: PC-3, 72 h, read-out: GI. The procedure, abridged: as §2
For series [4], the system named is HT-29. The series is described as follows: Growth inhibition of human HT-29 cells at 10 uM after 72 hrs by […] assay relative to control. Type of series: functional. To be noted: HT-29, 72 h, read-out: GI. The procedure, abridged:
as §2

Series [5] relates to KB. Briefly: Growth inhibition of human KB cells at 10 uM after 72 hrs by […] relative to control. Type of series: functional. The following applies: read-out: GI. The procedure, abridged:
as §1

For series [6], the target named is T1, Tyrosine-protein kinase receptor TYRO3 (Homo sapiens, UniProt Q06418).
T1 sequence (Q06418 whole entry): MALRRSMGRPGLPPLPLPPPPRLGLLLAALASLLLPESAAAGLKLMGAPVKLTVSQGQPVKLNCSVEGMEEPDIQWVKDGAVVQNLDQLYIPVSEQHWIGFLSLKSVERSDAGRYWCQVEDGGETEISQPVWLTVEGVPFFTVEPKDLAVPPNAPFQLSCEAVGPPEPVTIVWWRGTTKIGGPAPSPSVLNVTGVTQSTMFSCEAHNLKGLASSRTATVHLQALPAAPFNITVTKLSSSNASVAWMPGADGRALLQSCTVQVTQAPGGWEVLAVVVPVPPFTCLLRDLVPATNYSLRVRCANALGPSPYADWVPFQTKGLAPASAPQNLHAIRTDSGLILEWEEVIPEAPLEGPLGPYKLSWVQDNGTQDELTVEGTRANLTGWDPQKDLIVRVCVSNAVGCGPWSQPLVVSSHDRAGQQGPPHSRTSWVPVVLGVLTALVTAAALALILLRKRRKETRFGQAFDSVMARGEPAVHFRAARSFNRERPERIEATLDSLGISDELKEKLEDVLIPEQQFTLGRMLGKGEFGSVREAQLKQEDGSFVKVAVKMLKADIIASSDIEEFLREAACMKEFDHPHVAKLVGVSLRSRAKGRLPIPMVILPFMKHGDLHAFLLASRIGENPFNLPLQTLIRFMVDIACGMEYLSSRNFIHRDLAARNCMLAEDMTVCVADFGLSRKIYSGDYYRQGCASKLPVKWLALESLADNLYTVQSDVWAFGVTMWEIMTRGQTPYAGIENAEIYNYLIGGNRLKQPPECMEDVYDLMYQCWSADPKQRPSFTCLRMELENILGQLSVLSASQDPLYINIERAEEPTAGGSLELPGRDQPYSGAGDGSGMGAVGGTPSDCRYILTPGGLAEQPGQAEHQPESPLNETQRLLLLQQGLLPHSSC
The series is described as follows: Binding affinity to TYRO3 (unknown origin) after 1 hr.

Series [7] addresses Hepatocyte growth factor receptor (Homo sapiens, UniProt P08581). The series is described as follows: Binding affinity to MET (unknown origin) after 1 hr.
Series [8] concerns the target T2, Tyrosine-protein kinase ABL1 (Homo sapiens, UniProt P00519). Briefly: Binding affinity to phosphorylated ABL1 (unknown origin) after 1 hr.
The target of series [9] is T2, Tyrosine-protein kinase ABL1. The series is described as follows: Binding affinity to non phosphorylated ABL1 (unknown origin) after 1 hr.
Series [10] addresses T3, Tyrosine-protein kinase receptor TYRO3 (Homo sapiens) (UniProt Q06418).
T3 sequence (whole entry): T1 sequence (Q06418 whole entry)
The series is described as follows: Inhibition of TYRO3 (unknown origin) at 200 nM relative to control.

Series [11] concerns the target T4, Tyrosine-protein kinase Mer (Homo sapiens) (UniProt Q12866).
T4 sequence (whole entry): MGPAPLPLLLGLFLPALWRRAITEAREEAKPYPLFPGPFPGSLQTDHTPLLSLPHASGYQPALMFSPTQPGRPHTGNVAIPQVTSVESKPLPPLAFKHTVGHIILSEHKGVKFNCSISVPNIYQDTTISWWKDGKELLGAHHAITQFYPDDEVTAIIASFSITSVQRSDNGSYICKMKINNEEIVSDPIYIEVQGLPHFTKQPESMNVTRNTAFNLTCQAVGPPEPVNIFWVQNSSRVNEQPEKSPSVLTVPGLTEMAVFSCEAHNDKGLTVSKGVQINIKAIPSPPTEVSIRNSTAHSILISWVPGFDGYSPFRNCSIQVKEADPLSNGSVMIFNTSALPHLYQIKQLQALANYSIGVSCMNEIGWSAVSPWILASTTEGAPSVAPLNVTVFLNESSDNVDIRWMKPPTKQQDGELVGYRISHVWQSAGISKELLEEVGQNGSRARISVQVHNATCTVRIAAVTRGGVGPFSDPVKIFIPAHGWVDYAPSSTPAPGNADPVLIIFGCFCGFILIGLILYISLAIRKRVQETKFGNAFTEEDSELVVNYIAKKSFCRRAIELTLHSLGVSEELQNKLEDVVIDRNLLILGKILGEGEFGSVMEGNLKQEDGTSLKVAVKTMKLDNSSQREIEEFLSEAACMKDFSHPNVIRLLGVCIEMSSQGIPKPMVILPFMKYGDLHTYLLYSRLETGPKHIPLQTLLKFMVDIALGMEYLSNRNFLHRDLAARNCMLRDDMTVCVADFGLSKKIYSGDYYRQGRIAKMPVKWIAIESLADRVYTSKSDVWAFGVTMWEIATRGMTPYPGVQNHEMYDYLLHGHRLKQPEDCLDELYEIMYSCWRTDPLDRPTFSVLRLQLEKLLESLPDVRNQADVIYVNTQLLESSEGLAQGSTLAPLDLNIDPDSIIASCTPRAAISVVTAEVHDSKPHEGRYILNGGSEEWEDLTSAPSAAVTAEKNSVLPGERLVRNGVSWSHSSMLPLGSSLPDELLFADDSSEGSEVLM
The series is described as follows: Inhibition of MER (unknown origin) at 200 nM relative to control.

Chain of Hepatocyte growth factor receptor (P08581 whole entry): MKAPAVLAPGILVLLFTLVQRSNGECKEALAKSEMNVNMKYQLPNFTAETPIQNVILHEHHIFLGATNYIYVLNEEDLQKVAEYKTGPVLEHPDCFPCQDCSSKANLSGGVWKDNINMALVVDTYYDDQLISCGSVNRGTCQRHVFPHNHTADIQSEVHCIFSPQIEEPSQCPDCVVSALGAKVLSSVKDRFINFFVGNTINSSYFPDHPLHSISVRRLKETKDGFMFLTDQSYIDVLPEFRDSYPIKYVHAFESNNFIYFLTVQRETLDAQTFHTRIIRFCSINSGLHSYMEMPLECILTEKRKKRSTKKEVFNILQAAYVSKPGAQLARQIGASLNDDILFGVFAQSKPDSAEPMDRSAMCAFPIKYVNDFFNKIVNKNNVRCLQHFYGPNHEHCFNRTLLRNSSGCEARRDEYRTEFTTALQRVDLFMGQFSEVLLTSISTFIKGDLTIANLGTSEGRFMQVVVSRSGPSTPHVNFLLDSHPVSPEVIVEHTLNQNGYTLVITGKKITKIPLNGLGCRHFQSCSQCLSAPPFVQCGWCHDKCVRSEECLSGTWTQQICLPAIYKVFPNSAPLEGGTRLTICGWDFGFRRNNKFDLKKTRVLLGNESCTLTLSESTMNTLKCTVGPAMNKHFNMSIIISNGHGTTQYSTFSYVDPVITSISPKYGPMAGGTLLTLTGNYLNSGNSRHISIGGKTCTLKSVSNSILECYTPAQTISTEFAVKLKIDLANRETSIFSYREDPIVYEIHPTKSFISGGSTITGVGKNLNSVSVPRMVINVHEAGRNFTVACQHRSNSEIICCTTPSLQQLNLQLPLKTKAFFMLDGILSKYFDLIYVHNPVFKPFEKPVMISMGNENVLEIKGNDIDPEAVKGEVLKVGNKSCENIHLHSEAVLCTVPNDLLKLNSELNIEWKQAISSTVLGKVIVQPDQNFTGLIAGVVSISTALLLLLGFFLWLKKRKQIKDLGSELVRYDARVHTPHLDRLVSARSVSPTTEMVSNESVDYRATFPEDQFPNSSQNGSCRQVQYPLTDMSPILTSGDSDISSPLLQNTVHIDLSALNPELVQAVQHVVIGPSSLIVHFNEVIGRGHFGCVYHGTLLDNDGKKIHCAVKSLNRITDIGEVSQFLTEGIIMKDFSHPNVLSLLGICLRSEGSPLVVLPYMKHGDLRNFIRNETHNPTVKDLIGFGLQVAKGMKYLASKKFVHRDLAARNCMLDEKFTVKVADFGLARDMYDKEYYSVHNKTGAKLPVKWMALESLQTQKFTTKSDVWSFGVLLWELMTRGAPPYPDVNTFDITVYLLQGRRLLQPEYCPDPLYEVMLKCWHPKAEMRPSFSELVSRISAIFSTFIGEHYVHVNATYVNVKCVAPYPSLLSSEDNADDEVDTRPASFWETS
T2 sequence (P00519 whole entry): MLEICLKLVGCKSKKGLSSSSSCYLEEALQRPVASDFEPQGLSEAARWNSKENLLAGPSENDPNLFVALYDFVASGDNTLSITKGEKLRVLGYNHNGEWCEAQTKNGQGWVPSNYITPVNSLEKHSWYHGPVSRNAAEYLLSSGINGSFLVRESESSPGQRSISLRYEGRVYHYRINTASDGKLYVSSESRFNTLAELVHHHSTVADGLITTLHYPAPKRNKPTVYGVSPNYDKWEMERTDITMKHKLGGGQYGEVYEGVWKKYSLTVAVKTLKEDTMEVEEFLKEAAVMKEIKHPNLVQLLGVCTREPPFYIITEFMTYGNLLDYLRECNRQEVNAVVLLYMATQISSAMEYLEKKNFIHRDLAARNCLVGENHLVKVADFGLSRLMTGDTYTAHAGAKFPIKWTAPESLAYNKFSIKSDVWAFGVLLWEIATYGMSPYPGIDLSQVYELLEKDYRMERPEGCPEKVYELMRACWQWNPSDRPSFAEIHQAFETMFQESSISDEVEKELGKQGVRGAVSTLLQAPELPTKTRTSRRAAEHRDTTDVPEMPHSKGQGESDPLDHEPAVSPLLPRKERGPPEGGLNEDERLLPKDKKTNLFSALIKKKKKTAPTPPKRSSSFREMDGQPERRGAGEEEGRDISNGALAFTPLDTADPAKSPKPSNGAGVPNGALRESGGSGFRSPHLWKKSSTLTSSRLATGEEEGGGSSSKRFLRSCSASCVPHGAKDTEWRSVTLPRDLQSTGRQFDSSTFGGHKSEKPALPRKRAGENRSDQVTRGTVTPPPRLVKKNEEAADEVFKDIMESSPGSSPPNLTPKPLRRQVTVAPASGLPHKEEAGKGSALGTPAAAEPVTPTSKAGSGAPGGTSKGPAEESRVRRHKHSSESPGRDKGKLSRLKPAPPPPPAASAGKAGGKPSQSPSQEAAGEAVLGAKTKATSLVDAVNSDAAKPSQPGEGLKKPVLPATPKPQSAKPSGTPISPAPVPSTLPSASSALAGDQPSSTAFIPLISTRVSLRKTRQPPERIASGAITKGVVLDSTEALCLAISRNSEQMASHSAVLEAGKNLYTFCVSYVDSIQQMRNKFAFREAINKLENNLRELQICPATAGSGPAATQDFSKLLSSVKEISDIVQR

As to `O=C(Nc1ccc(Oc2ncnc3[nH]cnc23)c(F)c1)c1cccn(-c2cccc(F)c2)c1=O`, the inhibition at 72 h, 10 µM in series [1] is less than 10%. Further, the inhibition of growth at 10 µM in series [2], in series [3], in series [4] and in series [5] was less than 10% in each case. In addition, the dissociation constant (Kd) stood at 900 nM in series [6], 440 nM in series [7], 3300 nM in series [8] and 320 nM in series [9].
Take `CC(C)[S+]([O-])c1ccccc1Nc1nc(Nc2ccc(CN3CCN(C)CC3)cc2)ncc1Cl` (stereo not drawn): the inhibition in series [10] was more than 50%; in series [11] it was more than 90%.
`Cc1cc(C(=O)Nc2cccc(-c3nc4c(Nc5cccc(C(F)(F)F)c5)ncnc4[nH]3)c2)ccc1Br`: the inhibition at 72 h, 10 µM in series [1] was less than 10%. The inhibition of growth at 10 µM in series [2], in [3], in series [4] and in series [5] was less than 10% throughout.
As to `COc1ccccc1C(=O)Nc1ccc(Nc2ncnc3[nH]cnc23)c(F)c1`, the inhibition at 72 h, 10 µM in series [1] is less than 10%. Besides, the inhibition of growth at 10 µM in series [2], in [3], in series [4] and in series [5] was less than 10% throughout.
With `COc1ncccc1C(=O)Nc1cccc(-c2ncnc3[nH]cnc23)c1`, the inhibition at 72 h, 10 µM in [1] was less than 10%. In addition, the inhibition of growth at 10 µM in series [2], in series [3], in series [4] and in series [5] was less than 10% each time.
Regarding `O=C(Nc1cccc(-c2ncnc3[nH]cnc23)c1)c1cccn(-c2ccc(F)cc2)c1=O`, in [1], the inhibition at 72 h, 10 µM was less than 10%. The inhibition of growth at 10 µM in [2], in [3], in [4] and in series [5] was less than 10% throughout.
`COc1ncccc1C(=O)Nc1cccc(-c2nc3c(Nc4ccccc4)ncnc3[nH]2)c1`: the inhibition at 72 h, 10 µM in [1] is less than 10%. For the same molecule, the inhibition of growth at 10 µM in series [2], in series [3], in series [4] and in series [5] was less than 10% in each case.
For the molecule `O=C(Nc1ccc(Oc2ncnc3nc[nH]c23)c(F)c1)c1cccn(-c2ccc(C(F)(F)F)cc2)c1=O`, the inhibition at 72 h, 10 µM in series [1] is less than 10%. Further, the inhibition of growth at 10 µM in series [2], in series [3], in series [4] and in [5] was less than 10% each time. The Kd in series [6] came to 2900 nM; in series [7], 150 nM.
Turning to `O=C(Nc1cccc(-c2ncnc3[nH]cnc23)c1)c1cccn(-c2cccc(C(F)(F)F)c2)c1=O`, in [1], the inhibition at 72 h, 10 µM was less than 10%. The inhibition of growth at 10 µM in [2], in series [3], in series [4] and in series [5] was less than 10% throughout.
Regarding `COc1ccccc1C(=O)Nc1cccc(-c2nc3c(Nc4cccc(F)c4)ncnc3[nH]2)c1`, in [1], the inhibition at 72 h, 10 µM is less than 10%. The inhibition of growth at 10 µM in series [2], in [3], in series [4] and in series [5] was less than 10% throughout.
With `O=C(Nc1cccc(-c2ncnc3[nH]cnc23)c1)c1ccccc1F`, the inhibition at 72 h, 10 µM in series [1] is less than 10%. Further, the inhibition of growth at 10 µM in series [2], in [3], in series [4] and in [5] was less than 10% each time.
In the case of `CCN(CC)CCNC(=O)c1c(C)[nH]c(/C=C2\C(=O)Nc3ccc(F)cc32)c1C` [SUNITINIB], the inhibition at 72 h, 10 µM in series [1] is less than 10%. Besides, the inhibition of growth at 10 µM in series [2], in [3], in series [4] and in series [5] was less than 10% each time.
For the molecule `O=C(Nc1ccc(Nc2ncnc3[nH]cnc23)cc1)c1cccn(-c2cccc(F)c2)c1=O`, the inhibition at 72 h, 10 µM in series [1] is less than 10%. The inhibition of growth at 10 µM in series [2], in [3], in series [4] and in series [5] was less than 10% throughout.
With `O=C(Nc1ccc(Nc2ncnc3[nH]cnc23)c(F)c1)c1ccccc1F`, the inhibition at 72 h, 10 µM in series [1] was less than 10%. Also, the inhibition of growth at 10 µM in [2], in series [3], in series [4] and in series [5] was less than 10% in each case.
